# Publication PMC11951523 (Genome Biology, 2025)
# Where two headings read alike, the source gives them in different places.
# Key:
# SauCas9 [1] = molecular target: T1, SauCas9 (Staphylococcus aureus, UniProt J7RUA5); test: In vitro purified enzyme activity assay for SauCas9; format: biochemical; settings: Sau Cas9
# T1 sequence (J7RUA5 1-1053): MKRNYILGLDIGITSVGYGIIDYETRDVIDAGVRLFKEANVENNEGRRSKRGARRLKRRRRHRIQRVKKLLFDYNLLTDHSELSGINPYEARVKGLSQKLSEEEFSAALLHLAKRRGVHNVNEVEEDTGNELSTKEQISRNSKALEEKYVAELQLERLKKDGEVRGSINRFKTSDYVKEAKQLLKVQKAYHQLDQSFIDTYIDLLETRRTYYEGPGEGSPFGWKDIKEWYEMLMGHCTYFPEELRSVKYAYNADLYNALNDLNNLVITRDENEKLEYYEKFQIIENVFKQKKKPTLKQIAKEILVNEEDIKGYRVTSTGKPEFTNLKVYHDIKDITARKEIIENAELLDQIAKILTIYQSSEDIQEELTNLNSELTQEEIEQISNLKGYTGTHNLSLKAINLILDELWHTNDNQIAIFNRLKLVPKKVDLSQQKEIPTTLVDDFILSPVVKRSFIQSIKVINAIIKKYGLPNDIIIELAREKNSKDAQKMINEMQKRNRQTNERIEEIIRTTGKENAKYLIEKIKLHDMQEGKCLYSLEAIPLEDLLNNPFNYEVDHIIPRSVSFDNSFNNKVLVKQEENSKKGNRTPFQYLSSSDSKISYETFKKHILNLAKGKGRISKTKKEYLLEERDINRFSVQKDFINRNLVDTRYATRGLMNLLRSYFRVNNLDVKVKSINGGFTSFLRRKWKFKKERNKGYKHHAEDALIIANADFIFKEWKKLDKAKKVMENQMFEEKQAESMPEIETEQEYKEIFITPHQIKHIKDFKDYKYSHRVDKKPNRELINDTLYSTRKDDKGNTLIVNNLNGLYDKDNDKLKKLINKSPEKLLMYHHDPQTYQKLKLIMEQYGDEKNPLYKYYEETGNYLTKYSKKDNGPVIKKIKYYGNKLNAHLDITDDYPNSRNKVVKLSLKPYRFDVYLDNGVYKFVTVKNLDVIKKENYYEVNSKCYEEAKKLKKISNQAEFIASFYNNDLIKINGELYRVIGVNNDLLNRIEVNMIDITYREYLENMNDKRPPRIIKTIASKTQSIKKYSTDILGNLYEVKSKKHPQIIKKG
# SpyCas9 [2] = settings: read-out: IC50 in the in vitro DNA cleavage assay; cited from earlier work
# SpyCas9 [3] = molecular target: T2, SpyCas9 (Streptococcus pyogenes serotype M1, UniProt Q99ZW2); test: GFP-disruption assay in HEK293FT cells; format: cell-based; settings: read-out: IC50, cell-based assay; Spy Cas9; GFP-disruption assay, PX459-SpyCas9 and pGL3-sgGFP plasmids, HEK293FT cells
# [4] = test system: SpyCas9-mediated genome editing of PCSK9; test: SpyCas9-mediated anti-PCSK9 mouse model by hydrodynamic injection; format: in vivo, BALB/c mice
# Procedure, shortened: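 On days 1, 4 and 7, 90 μg PX459-SpyCas9-sgPCSK9 or -sgControl in 2 ml saline was injected hydrodynamically into the tail vein over 5–8 s. Orbital blood (~100 μl) was taken days 2, 5 and 8, and heparin plasma (20 μl) was assayed by PCSK9 ELISA.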
# SpyCas9 [5] = molecular target: T2, SpyCas9; test: Two-plasmid-based bacterial survival assay; format: cell-based; settings: read-out: IC50, bacteria-based assay, Spy Cas9, bacterial survival assay using pCas and pTarget-sgSSEA plasmids, E. coli MG1655
# Procedure, shortened: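 E. coli MG1655 competent cells carrying pCas (SpyCas9) electroporated with pTarget-sgSSEA, or the pT-sgControl plasmid as reference. Test compound added to the electroporated bacteria for 1.5 h at 32 °C, then plated on LB with kanamycin and spectinomycin and incubated overnight. Colonies counted and expressed as a percentage of the compound-treated sgControl strain at the same concentration (100%).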
# SpyCas9 [6] = molecular target: T2, SpyCas9; format: cell-based; settings: read-out: IC50, cell-based assay; Spy Cas9; TIDE analysis, editing efficiency for COSMC or EMX1 loci in HEK293FT cells
# Procedure, shortened: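 HEK293FT cells, ~2 × 10^5 per well, were seeded 1 day before transfection (Lipofectamine 3000) with 1 μg PX459-SpyCas9-sgCOSMC, -sgEMX1 or -sgControl. Test compound was added 0 or 6 h post-transfection, and cells were kept 24 h at 37 °C, then selected with 2.5 μg/ml puromycin for 36–48 h. Target loci were PCR-amplified, Sanger-sequenced and scored by TIDE.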
# SauCas9 [7] = molecular target: T1, SauCas9; test: SauCas9-mediated genome editing of COSMC in HEK293FT cells, TIDE analysis; format: cell-based; settings: read-out: IC50, cell-based assay; Sau Cas9; TIDE analysis, editing efficiency for COSMC in HEK293FT cells
# Procedure, shortened: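 HEK293FT wt cells were co-transfected (Lipofectamine 3000) with 1 μg miniCMV-SaCas9 and 1 μg pGL3 carrying sgCOSMC-Sau or sgControl. Test compound was added right after transfection for 24 h, followed by 2.5 μg/ml puromycin selection. The COSMC locus was PCR-amplified (40 cycles), Sanger-sequenced, and editing efficiency was obtained by TIDE analysis.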
# LbaCas12a = LbaCas12a activity assay; format: biochemical, Lachnospiraceae bacterium; settings: for effect on the activity of LbaCas12a: complete inhibition refers to 50 μM or above
# [8] = test system: EcoRI or KpnI endonuclease; test: EcoRI or KpnI endonuclease activity assay with 2.5 kb linear DNA; format: biochemical
# E. coli MG1655 = test: Toxicity to bacteria in the two-plasmid-based bacterial survival assay; format: cell-based; settings: MG1655, bacterial survival assay
# Procedure, shortened: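 MG1655 pCas-competent cells were electroporated with pT-sgControl. Test compound was added to 700 μl LB immediately afterwards and incubated 1.5 h at 32 °C, then plated on LB agar with kanamycin and spectinomycin (100 μg/ml each). Colonies were counted after overnight incubation; biological replicates n = 3.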
# FnoCas12a = FnoCas12a (Francisella tularensis subsp. novicida, UniProt A0Q7Q2); format: biochemical
# [9] = in humans; cited from earlier work
# BE4 base editor = BE4 base editor (Streptococcus pyogenes, UniProt Q99ZW2, D10A); test: BE4-mediated base editing of EMX1 in HEK293FT cells, EditR analysis; format: cell-based; settings: read-out: IC50, cell-based assay; BE4 base editing efficiency for EMX1 loci, HEK293FT cells
# SpyCas9 [10] = molecular target: T2, SpyCas9; test: biochemical; settings: Spy Cas9
# SpyCas9 [11] = molecular target: T2, SpyCas9; test: Surface plasmon resonance assay; format: binding
# Procedure, shortened: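 His-tagged SpyCas9, Ni–NTA purified and imidazole-eluted, amine-coupled to a CM5 chip at 100 μg/ml. Test compounds were diluted in 1× PBST to a series of concentrations and injected at 30 μl/min, with 120 s association and 120 s dissociation. Equilibrium KD was fitted from the response curves.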
# [12] = read-out: IC50, in vitro purified enzyme assay, linear substrates (87 bp oligonucleotide)
# [13] = read-out: IC50, in vitro purified enzyme assay, supercoil (circular) plasmid substrate
smiles,measurement,setting,value
Cc1ccc(S(=O)(=O)N2CC[C@@H]3[C@H](CO)Nc4ccc(-c5ccccc5F)cc4[C@@H]32)cc1 [BRD0539],IC50,SauCas9 [1]; [12],10 to 20 µM
same,IC50,SauCas9 [1]; [13],~50 µM
same,IC50,SpyCas9 [2],22 µM
CN[C@H]1C(=O)N[C@@H]2Cc3ccc(cc3)Oc3cc4cc(c3O[C@@H]3O[C@H](C(=O)O)[C@@H](O)[C@H](O)[C@H]3NC(=O)CCCCCCCCC(C)C)Oc3ccc(cc3Cl)[C@@H](O)[C@@H]3NC(=O)[C@H](NC(=O)[C@@H]4NC(=O)[C@@H](NC2=O)c2cc(cc(O)c2Cl)Oc2cc1ccc2O)c1ccc(O)c(c1)-c1c(O[C@H]2O[C@H](CO)[C@@H](O)[C@H](O)[C@@H]2O)cc(O)cc1[C@@H](C(=O)NCCCN(C)C)NC3=O [Dalbavancin],IC50,SpyCas9 [3],~10 µM
same,effect on the basal level of PCSK9 in vehicle-treated (sgControl) mice,[4]; 160 mg/kg,did not interfere
same,preventive effect on loss of plasma PCSK9,"[4]; high doses of 80 or 160 mg/kg, 2nd or 3rd treatment cycle",strong preventive effects
same,IC50,SauCas9 [1]; [12],~25 µM
same,IC50,SauCas9 [1]; [13],12.5 to 25 µM
same,IC50,SpyCas9 [5],12.5 to 25 µM
same,IC50,SpyCas9 [5]; listed as dalbavancin,~12.5 µM
same,IC50,SpyCas9 [6],~10 µM
same,IC50,SauCas9 [7],~10 µM
same,effect on the activity of LbaCas12a,LbaCas12a,inactive to or weakly inhibited
same,selectivity for Cas9 over other endonucleases EcoRI and KpnI,[8],more than 10 folds
same,toxicity to E. coli,E. coli MG1655,did not appear to be much toxic
same,effect on the activity of FnoCas12a,FnoCas12a,inactive to or weakly inhibited
same,elimination half-time (t1/2 value),[9],~ 1 week
same,site of metabolism / elimination,[9],largely eliminated in the kidney
same,IC50,BE4 base editor,10 to 20 µM
same,IC50,"SpyCas9 [10]; read-out: IC50, in vitro purified enzyme assay, linear substrates (87 bp oligonucleotide or 2.5 kb linear DNA)",~5 µM
same,IC50,"SpyCas9 [10]; read-out: IC50, in vitro purified enzyme assay, supercoil (circular) plasmid substrate pcDNA3.1/CT-GFP",10 to 20 µM
CCCCC(CC)COC(=O)CC(C(=O)OCC(CC)CCCC)S(=O)(=O)O (stereo not shown) [Docusate],IC50,"SauCas9 [1]; IC50, in vitro purified enzyme assay, linear substrates (87 bp oligonucleotide)",12.5 to 25 µM
same,IC50,"SauCas9 [1]; IC50, in vitro purified enzyme assay, supercoil (circular) plasmid substrate",25 to 50 µM
same,selectivity of inhibition between SpyCas9 (Type II-A) and LbaCas12a (Type V),LbaCas12a,less than 5 folds
same,effect on the activity of LbaCas12a,LbaCas12a,completely inhibit
same,selectivity for Cas9 over other endonucleases EcoRI and KpnI,[8],~ 5 folds
same,effect on the activity of FnoCas12a,FnoCas12a,completely inhibit
same,selectivity of inhibition between SpyCas9 (Type II-A) and FnoCas12a (Type V),FnoCas12a,less than 5 folds
same,Kd,SpyCas9 [11],12.8 to 56.4 µM
same,IC50,"SpyCas9 [10]; IC50, in vitro purified enzyme assay, linear substrates (87 bp oligonucleotide or 2.5 kb linear DNA)",20 to 50 µM
same,IC50,"SpyCas9 [10]; IC50, in vitro purified enzyme assay, supercoil (circular) plasmid substrate pcDNA3.1/CT-GFP",10 to 20 µM
